Screens (PubChem)
V-ATPase pHluor = regulators of yeast V-ATPase proton pumping, primary screen, pHLuorin cytosolic pH fluorescence; 350,000 compounds, 0.37% hits; S. cerevisiae; response, % at 10 µM; in the data active = response mostly above about 7.3%, no sharp cut-off; inactive = mostly below about 5.4%; also: actives read high
ASAP1 inh = inhibitors of human ASAP1 ArfGAP activity, primary screen, biochemical, fluorescence polarization | ASAP1-stimulated ARF1 GTP hydrolysis, GDP FP detection | inhibition, % at 16.5 µM | 360,000 compounds, 0.19% hits; in the data active = inhibition above about 25%;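 also: 0% = vehicle with enzyme and substrate and 100% = no enzyme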
ARFGAP1 inh = inhibitors of rat ARFGAP1 GAP activity, primary screen, biochemical, fluorescence polarization, GDP tracer | ADP-ribosylation factor GTPase-activating protein 1 (Rattus norvegicus), Q62848 | 360,000 compounds, 0.26% hits | AID 651572, 2012 | Arfgap1-stimulated ARF1 GTP hydrolysis, GDP FP detection | inhibition, % at 16.5 µM;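 active = inhibition above a per-plate limit, mean inhibition of low control wells plus 3 SD, cut at about 25% in these data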;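 also: 0% = DMSO wells with enzyme and 100% = wells lacking Arfgap1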
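Assay system: purified rat His6-Arfgap1 residues 1-136 (GAP domain); Reagent: human Δ17 ARF1 bound to GTP; Dosing: 16.5 µM single point, 1.26% DMSO; Times: GTP hydrolysis reaction 2 h at 25 °C; Signal: FP, GDP Alexa 633 tracer displaced from anti-GDP antibody, 620/688 nm; Measure: % inhibition from polarization.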
Exocytosis inh = LAMP-1 surface exposure blockers, TALL-104 cells – cell-based, flow cytometry, MLPCN library, primary screen; TALL-104 LAMP-1 surface exposure; cells stimulated with thapsigargin and PMA; inhibition, % at 10 µM; 360,000 compounds, 0.66% hits;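 active = inhibition above about 55%, limit read from the data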
CendR NRP1 mod = modulators of CendR peptide binding to NRP-1, primary screen, biochemical, fluorescence polarization, uHTS | Neuropilin-1 (Homo sapiens), O14786 | FAM-RPARPAR peptide binding to NRP-1 | inhibition, % at 25 µM | 360,000 compounds, 0.85% hits;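 active = inhibition or corrected inhibition above about 18%, plus a signal ratio from 0.5 to 1.5, limit read from the data, passing the limit was not always enough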
Target sequence (O14786 whole entry, looked up): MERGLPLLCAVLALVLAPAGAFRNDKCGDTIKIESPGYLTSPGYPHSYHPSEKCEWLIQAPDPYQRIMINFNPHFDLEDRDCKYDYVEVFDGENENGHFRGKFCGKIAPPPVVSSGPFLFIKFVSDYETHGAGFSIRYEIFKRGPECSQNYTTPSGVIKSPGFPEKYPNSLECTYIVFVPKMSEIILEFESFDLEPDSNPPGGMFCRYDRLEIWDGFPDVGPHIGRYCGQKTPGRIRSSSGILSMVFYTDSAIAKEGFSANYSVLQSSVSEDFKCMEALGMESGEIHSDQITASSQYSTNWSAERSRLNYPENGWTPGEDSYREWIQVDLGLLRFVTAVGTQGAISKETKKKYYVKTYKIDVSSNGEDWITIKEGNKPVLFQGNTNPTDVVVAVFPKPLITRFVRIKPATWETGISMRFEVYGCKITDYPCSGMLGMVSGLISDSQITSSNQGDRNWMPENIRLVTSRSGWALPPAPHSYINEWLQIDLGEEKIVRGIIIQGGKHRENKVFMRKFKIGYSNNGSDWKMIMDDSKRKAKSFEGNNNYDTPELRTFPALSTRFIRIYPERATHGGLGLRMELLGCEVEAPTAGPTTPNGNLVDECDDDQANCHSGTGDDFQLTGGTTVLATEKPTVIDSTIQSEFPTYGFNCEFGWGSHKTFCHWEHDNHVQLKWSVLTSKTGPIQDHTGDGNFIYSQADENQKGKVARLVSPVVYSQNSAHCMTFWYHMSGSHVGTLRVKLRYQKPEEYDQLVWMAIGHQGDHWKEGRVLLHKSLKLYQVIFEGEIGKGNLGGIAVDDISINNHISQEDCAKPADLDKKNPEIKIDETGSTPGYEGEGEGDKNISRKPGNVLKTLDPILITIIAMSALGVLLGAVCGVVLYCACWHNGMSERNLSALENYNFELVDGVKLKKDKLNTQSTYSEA
Active calls of the source: *; · = not tested or not shown. Only some compounds are listed: those with a hit (about 2.2% of all), similar ones and a draw of the others.

SMILES	V-ATPase pHluor	ASAP1 inh	ARFGAP1 inh	Exocytosis inh	CendR NRP1 mod
Cc1ccc(NC2=CC(=O)CC(C)(C)C2)cc1Cl	1.3	1.0	0.5	14.9	-8.6
Cc1ccc(C(=O)c2c(NC(=O)CSc3nnc(N)s3)sc3c2CCCC3)cc1	0.4	0.9	7.1	-3.6	32.6*
Cc1ccccc1NC(=O)CCC(=O)OCC(=O)c1ccc(-c2ccccc2)cc1	6.0	-6.4	-3.4	-3.1	26.8*
CC1=CC(C)(C)[N+](C)(C)c2ccc(C)cc21	-1.5	11.4	10.2	1.1	38.2*
CCc1nnc(SCc2ccc(C(=O)OC)o2)n1N	-2.3	-8.7	-9.7	-0.7	38.2*
Cc1ccc(S(=O)(=O)NC(=O)ON=Cc2ccc3c(c2)OCO3)cc1	·	-4.3	-3.2	·	·
Cc1cc(C)nc(NC(=O)c2cc(-c3ccc4c(c3)OCO4)nc3ccccc23)c1	13.9*	3.7	2.2	-13.1	-12.7
COCCNC(=O)C1CCN(Cc2cccc(OCc3ccccc3)c2)CC1	13.0*	-6.2	-5.4	-5.2	-3.0
O=S(=O)(c1ccc(F)cc1)N1CCCc2nc(-c3ccccc3)ccc21	·	-12.0	-8.7	·	·
O=C(CCNc1ccc(F)cc1)c1cccc([N+](=O)[O-])c1	0.7	5.2	-3.8	33.6	4.8
CC(=O)Nc1ccc(NC(=O)COC(=O)C2CCCCC2)cc1	-4.5	-6.5	6.4	0.7	24.3*
CN(C)c1ccc(C=c2c3ccccc3n3c2cc(-c2ccccc2)[n+]3C)cc1	-2.2	9.8	1.8	88.9*	-137.3
COc1ccccc1N=C1NC(=O)/C(=C/c2ccc(N(C)C)cc2)S1	1.5	-4.2	2.6	67.4*	-185.4
CC1CN(Cc2c(O)ccc3c(=O)c(-c4ccccc4)coc23)CC(C)O1 (configuration not stated)	-2.8	-15.9	-14.3	18.1	37.7*
C=CCC1(CC=C)CCCN1C(=O)c1cc(COc2cccc(OC)c2)on1	2.7	7.4	3.1	-2.6	21.4*
COc1cccc(/C=C/C(=O)OCC(=O)Nc2cc(C(F)(F)F)ccc2Cl)c1	-0.2	-12.8	12.7	-3.3	38.6*
COc1cc(C(=O)NNC(=O)CN2C(=O)NC(C)(c3ccc(C)cc3)C2=O)cc(OC)c1OC (configuration not stated)	2.8	-15.6	2.5	14.7	-16.0
CN(CC(=O)NNC(=O)c1cccnc1)S(=O)(=O)c1cc(Cl)ccc1Cl	-0.6	2.3	1.3	-3.1	39.7*
Cc1onc(-c2c(F)cccc2Cl)c1-c1ncc(-c2ccc(Cl)cc2)o1	·	8.5	0.7	·	·
CCOC(=O)N1CCN(C(=O)COc2ccc(S(=O)(=O)NC3CCCCC3)cc2C)CC1	3.0	-10.1	-5.2	-0.5	5.5
Cc1ccccc1S(=O)(=O)Cc1ccc(C(=O)NCc2cccnc2)o1	2.6	-3.3	3.2	11.2	49.0*
CCCCCCCCN1C(=O)[C@@H](CC(=O)NCC23CC4CC(CC(C4)C2)C3)C[C@@]2(C(=O)OC)C1=C[C@H](C1CCCC1)O[C@@H]2C	·	-0.8	-11.0	·	·
Cc1cccc2sc(NNC(=O)c3ccc(S(=O)(=O)N4CCc5ccccc5C4)cc3)nc12	2.8	4.0	6.4	11.5	-10.8
COC(=O)C1=C(C)N(Cc2ccccc2C(F)(F)F)C(=NCc2ccccc2)NC1CCc1ccccc1 (configuration not stated)	·	13.3	6.5	·	·
CC1(O)CC(C)(C)C(C#N)C(=O)N1 (configuration not stated)	0.0	-1.7	4.1	0.1	16.8
SMILES	V-ATPase pHluor	ASAP1 inh	ARFGAP1 inh	Exocytosis inh	CendR NRP1 mod
COc1cccc(OC)c1C(=O)Nc1ccnn1C	0.6	·	·	-7.9	7.9
NC(=O)C1CCCN1 (configuration not stated)	-2.8	4.5	9.0	-2.8	21.9*
O=C(N/N=C/c1ccccn1)c1sc2ccccc2c1Cl	0.9	-11.9	-0.3	60.2*	-52.4
Cc1cc(S(=O)(=O)NC2CCCCC2)ccc1OCC(=O)N1CCOCC1	-0.3	·	·	-1.1	27.0*
O=C(CCNc1ccc(Cc2ccncc2)cc1)c1ccc([N+](=O)[O-])cc1	6.4	-13.6	6.3	89.5*	9.5
O=C(c1ccc(-c2cccc(C(F)(F)F)c2)o1)N1CCCC(C(F)(F)F)C1 (configuration not stated)	-7.0	-11.4	3.0	14.4	21.5*
COc1ccc(-c2cc(C#N)nc(N3CCN(C)CC3)n2)cc1	0.0	11.0	-7.2	0.4	16.9
O=C(O)c1cc2ncc(CCO)cn2n1	-2.4	-4.8	7.7	1.4	23.7*
N#Cc1ccc(COc2cccnc2[N+](=O)[O-])cc1	-1.6	-6.7	4.7	1.0	-3.6
O=C(c1ccc(Cn2c(=O)[nH]c3ccccc3c2=O)cc1)N1CCN(c2ccc(Cl)cc2)CC1	1.1	-6.4	4.0	5.7	25.3*
C=CCN=C1NC(CCc2ccccc2)C(C(=O)OC)=C(C)N1Cc1cccc(C(F)(F)F)c1 (configuration not stated)	·	-8.1	9.7	·	·
NC(=S)NNC(=S)Nc1ccccc1	0.0	-2.7	-9.3	3.3	39.4*
CN1C(=O)[C@H]2[C@@H](/C=C/c3ccccc3)N3C(=O)CN(Cc4ccccn4)C(=O)[C@@]3(Cc3ccccc3)[C@H]2C1=O	-2.8	0.6	-3.8	25.9	28.9*
CCOc1ccc(Nc2nc(N)nc(CCl)n2)cc1	1.4	0.1	7.8	60.2*	5.0
COc1ccc(-c2csc(N(CCCN(C)C)C(=O)c3ccc(Br)cc3)n2)cc1	-9.8	7.4	9.3	20.2	22.4*
CC(=O)C(C(C)=O)c1c(Cl)c(O)c(O)c2c(C(=O)c3ccccc3)coc12	-0.4	-8.8	7.8	91.0*	12.4
CC1(C(=O)NS(=O)(=O)c2cccc(Cl)c2)CCN1C(=O)C1(c2ccc(Cl)cc2)CCC1 (configuration not stated)	·	-10.1	8.9	-7.5	1.4
COC(=O)c1cc2c(c3c4cc(F)ccc4n(S(=O)(=O)c4ccc(C)cc4)c13)C(=O)N(C)C2	·	-1.6	-2.7	·	·
